# The sample as a whole holds a higher share of hits than the screen did.
# CHOP inh = CHOP inhibition in unfolded protein response | CHO-K1 CHOP-promoter luciferase, tunicamycin-induced, 15-18 h | inhibition, % at 10 µM | 220,000 compounds, 3.8% hits;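 active = compounds that reduced the stress-induced luciferase reporter signal by more than about 70% of percent inhibition, limit read from the data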;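 also: 0% = tunicamycin plus vehicle and 100% = wells without tunicamycin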
# CHOP UPR activ = apoptotic UPR (CHOP) activation; 330,000 compounds, 0.34% hits; CHO-CHOP luciferase reporter, luminescence; percent of tunicamycin response over DMSO baseline; activation, % at 10 µM; AID 449763;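 active = at 10 µM dose, activation of 40% or more, normalized to positive control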;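 also: 100% = tunicamycin at 10 µg/mL and 0% = DMSO alone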
#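 System: CHO CHOP reporter cells. Amount: 500 cells per well. Buffer or medium: F12 medium, 10% FBS. Compound dosing: one dose, 10 µM in 0.5% DMSO. Incubation: 6 h compound exposure at 37 °C after overnight seeding. Technique: Steady-Glo luciferase luminescence. Benchmarks: tunicamycin and DMSO controls.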
# UPR XBP1 act = activators of adaptive arm of unfolded protein response (XBP1); AID 463104; activation, % at 20 µM; CHO-XBP1 luciferase reporter, IRE1-XBP1 UPR activation, luminescence; percent of tunicamycin response, DMSO as zero; 330,000 compounds, 0.33% hits;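 active = versus positive control, 20 µM dose yields 30% or more activation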;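 also: 100% = tunicamycin at 10 µg/mL and 0% = DMSO only wells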
#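 Test system: CHO-XBP1 luciferase reporter cells | Buffer or medium: Serum-containing F12 medium, 10% FBS | Schedule: 6 h compound exposure at 37 °C, 5% CO2 | Detection: Steady-Glo luciferase glow luminescence, 10 min after reagent addition | Read-out basis: Activation, % of tunicamycin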
# iPSC survival up = enhancers of human iPSC single-cell survival | survival enhancement, % at 20 µM | 360,000 compounds, 0.044% hits | hiPSC single-cell survival, ATPlite luminescence; 100% = ROCK inhibitor wells, 0% = DMSO; in the data active = survival enhancement above about 18%;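 also: cells exposed to compounds for 16 hours before the ATP read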
# Cardio protect = protects H9c2 cardiomyocytes from peroxide injury. H2O2 injury protection, ATPLite, 2 h. protection from H2O2 cell death, % at 20 µM. 360,000 compounds, 0.63% hits. AID 588492;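 active = compounds giving at least 50% protection of heart cells from peroxide-induced death in the single-dose screen, raw or plate-pattern-corrected value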;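 also: 0% = DMSO wells with peroxide and 100% = DMSO wells without peroxide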
# * marks the source's active call; other numbers are inactive results; nt = no result shown.
SMILES,CHOP inh,CHOP UPR activ,UPR XBP1 act,iPSC survival up,Cardio protect
CCOc1ccc(-n2c(SC(C)C)nc3c(c2=O)SCC3)cc1,78.2*,-1.8,1.7,-2.4,-0.6
CCCCOc1ccc(CNn2c(C)nc3ccccc3c2=O)cc1,80.6*,1.1,-1.9,-0.2,-4.4
Nc1cc(-c2ccc(Br)cc2)nn1S(=O)(=O)c1ccccc1,72.0*,1.2,11.0,-0.3,-13.1
CCCC(=O)NC(c1cccs1)c1cc([N+](=O)[O-])c2cccnc2c1O (stereo not given),35.8,nt,nt,2.3,49.6
O=C(NCCO)c1ccc(-c2ccc3nncn3c2)cc1,nt,nt,nt,5.5,4.7
CCN(CCNC(=O)C1CCN(Cc2nc(-c3ccc(Cl)cc3)oc2C)CC1)c1ccccc1,85.0*,1.9,19.2,-1.3,-6.9
Cc1cc(F)ccc1S(=O)(=O)N1CCCCC1CCNC(=O)C(=O)NCc1ccccn1 (stereo not given),nt,1.5,-2.1,0.6,3.9
C=CCc1cc(C=O)cc(OC)c1OCc1c(Cl)cccc1Cl,73.0*,1.8,-0.7,5.0,-8.6
CC1=C(C(=O)N(C)C)CC(CC(=O)NCCc2ccccn2)C(=O)N1CCCN1CCCC1=O (stereo not given),nt,nt,nt,0.7,6.0
Cc1ccc(NC(=O)c2cccc(-n3cnnn3)c2)cc1Cl,nt,-0.1,0.3,-2.9,-6.7
O=C(Cn1[nH]c(=O)c2ccccc2c1=O)NCC1COc2ccccc2O1 (stereo not given),nt,0.9,-1.2,-2.6,56.8*
C[C@@H]1CN([C@H](C)CO)C(=O)c2cc(Br)cnc2O[C@@H]1CN(C)C(=O)Cc1ccccc1,nt,nt,nt,-2.0,-0.5
O=[N+]([O-])c1ccccc1Nc1c2ccccc2nc2ccccc12,93.0*,-0.9,1.4,-0.6,-17.2
OC(c1ccc(Cl)c(F)c1)c1ncc(-c2cccc(F)c2)[nH]1 (stereo not given),nt,nt,nt,-0.6,-27.5
COc1ccccc1Nc1nc(NCCO)c2ccccc2n1,-1.2,0.8,0.4,nt,nt
CCOC(=O)C1=CCN(S(=O)(=O)c2ccccc2Cl)C1c1ccc(C)cc1 (stereo not given),nt,nt,nt,0.7,-2.2
CCOc1cccc(CNc2ccc(O)cc2)c1OCc1ccccc1Cl,27.1,-0.6,3.6,-3.8,-9.6
CN(C)c1ccc(NC2=C(Cl)C(=O)c3ccccc3C2=O)cc1,94.8*,25.6,0.0,-5.0,-25.9
C[N+](C)(C)CCNC(=O)c1ccccc1,nt,nt,nt,1.1,nt
CCc1nc2ccc(C(=O)NCCCN3CCCC3=O)cn2c1N(CC)CCOC,nt,nt,nt,-1.8,-3.6
Cc1cc(S(=O)(=O)N2CCCCCC2)c(Cl)cc1Cl,79.8*,-1.4,0.3,-1.4,-7.7
COCCNC(=O)c1cccc(Nc2nc(-c3ccccc3)c3cc(Cl)ccc3n2)c1,81.7*,1.0,11.7,11.1,29.9
N#C/C(=C\c1ccc(N2CCCCC2)c([N+](=O)[O-])c1)c1nn(-c2ccccc2)c(N)c1C#N,23.1,-0.3,-1.0,1.9,0.7
CCN1C(=O)[C@H]2[C@@H](c3ccc(C)cc3)N[C@]3(CCCN(Cc4ccc(OC)cc4)C3=O)[C@H]2C1=O,nt,nt,nt,2.6,0.0
CCN(CC(=O)Nc1c(F)cccc1F)C(=O)Cn1[nH]c(=O)c2ccccc2c1=O,nt,2.2,-0.8,-1.4,84.3*
SMILES,CHOP inh,CHOP UPR activ,UPR XBP1 act,iPSC survival up,Cardio protect
Cc1ccccc1-c1nc(CN2CCC(C(=O)NCCC3=CCCCC3)CC2)c(C)o1,71.0*,2.1,-1.4,-1.0,-13.2
Cc1ccc(NC2=C(C(=O)c3ccccc3)N(C)S(=O)(=O)c3ccccc32)cc1,95.3*,0.3,-2.8,-3.0,-4.2
Fc1ccc(CSc2ccc3nnc(-c4cccnc4)n3n2)cc1,36.7,0.8,-0.1,0.8,79.8*
Cc1cn([C@H]2C[C@@H](N=[N+]=[N-])[C@@H](CO)O2)c(=O)[nH]c1=O,4.3,nt,nt,nt,nt
O=C(Nc1cccc(Cl)c1Cl)C1CC(=O)N(c2ccc(Br)cc2)C1 (stereo not given),77.7*,0.1,-2.2,1.8,-20.8
O=C(CCl)Nc1cccc(S(=O)(=O)N2CCCCCC2)c1,92.9*,14.7,-0.5,-2.7,-10.4
Cc1ccc(O)c(/C=N/NC(=O)c2[nH]ncc2Br)c1,52.1,2.2,0.3,2.2,9.9
COc1cccc(/C=N/Nc2ccc(C(=O)O)cc2)c1O,100.9*,-10.0,-8.7,-1.9,1.6
Cc1ccc(F)cc1C(=O)N1CCCCC1c1cc(C(=O)NC(C)C)no1 (stereo not given),nt,nt,nt,-1.7,1.7
COc1ccc(-n2c(=O)/c(=C\c3cccs3)s/c2=C(/C#N)C(=O)N2CCN(C)CC2)cc1,89.8*,-0.8,-1.8,-0.6,6.8
COC(=O)c1ccc(N)c(N=CC2=C(O)CC(C)(C)CC2=O)c1,42.5,3.4,0.7,-3.6,58.1*
CC(C)C[C@H]1CN(CCCC[C@@H]2CNC(=O)C(=O)N2CCc2ccccc2)C(=O)C(=O)N1CCC1CCCCC1,nt,nt,nt,1.4,nt
O=C(OCC(=O)N1CCCC1)c1cc(Cl)ccc1Cl,nt,0.9,-1.7,0.1,5.7
CC(/C=C/C=C/c1ccccc1)=N/NC(=O)CNc1ccc(C)cc1,82.1*,3.7,-3.4,0.5,-7.6
CCn1ncc(Br)c1C(=O)N(C)C12CC3CC(CC(C3)C1)C2,87.1*,-1.5,-3.0,-0.2,0.9
CNc1ncnc2c1ncn2[C@H]1CN(CCOC)C[C@@H](CO)O1,nt,nt,nt,0.2,1.2
CCOc1ccc(-c2cnc(N)n2C)cc1,18.6,6.3,1.4,0.1,9.9
CCc1cc(/C(Cc2ccc3ccccc3n2)=N\O)c(O)cc1O,52.4,-3.8,-1.4,-1.2,-25.8
O=C(Nc1nc(-c2ccccc2)cs1)c1ccc(Br)o1,74.4*,5.7,5.2,10.6,-2.6
CCCNC(=O)c1nn2c(C(F)(F)F)cc(-c3ccccc3)nc2c1Cl,nt,-1.0,-0.8,-0.4,3.0
O=C(NNC(=O)c1cccnc1SCc1cccc([N+](=O)[O-])c1)c1ccccn1,51.6,2.3,0.7,-1.8,82.7*
C=CCOc1nc2c(c(=O)n(C)c(=O)n2C)n1Cc1ccc(Cl)cc1,81.8*,7.8,1.9,1.4,-13.8
CCOc1ccc(N2C(=O)CC(SC(=NC)Nc3ccc4c(c3)OCO4)C2=O)cc1 (stereo not given),73.2*,-3.8,-2.4,0.8,-15.0
Cc1ccc(NC(=O)CCS(=O)(=O)c2ccc3nc(C)sc3c2)c(C)c1,nt,nt,nt,1.6,-5.0
CCc1nc2ccc(C(=O)NCc3cccs3)cn2c1N(C)Cc1nccs1,nt,nt,nt,-2.6,48.5*
